# Reference: ChEMBL document CHEMBL3046382, “Synthesis and insecticidal activities and SAR studies of novel benzoheterocyclic diacylhydrazine derivatives” (2009)
# What was measured:
# Assay type in all cases: functional
# Culicidae [1] = test: Toxicity against fourth-instar larvae of Culex pipiens pallens assessed as mortality at 2 mg/kg measured after 7 to 10 days
# In short: (§1)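 For each concentration, 1 mL of dilution was added to 99 mL water and 20 fourth-instar larvae introduced. Percentage mortality assessed 7–10 days after treatment.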
# Culicidae [2] = test: Toxicity against fourth-instar larvae of Culex pipiens pallens assessed as mortality at 1 mg/kg measured after 7 to 10 days; in short: as §1
# Culicidae [3] = test: Toxicity against fourth-instar larvae of Culex pipiens pallens assessed as mortality at 0.5 mg/kg measured after 7 to 10 days; in short: as §1
# Mythimna separata [4] = test: Stomach toxicity in fourth-instar Mythimna separata(Oriental armyworm) larvae in compound treated corn leaves assessed as mortality at 200 mg/kg measured after 4 days; conditions: 96 h
# Mythimna separata [5] = test: Stomach toxicity in fourth-instar Mythimna separata (Oriental armyworm) larvae in compound treated corn leaves assessed as mortality at 100 mg/kg measured after 4 days; conditions: 96 h
# Mythimna separata [6] = test: Stomach toxicity in fourth-instar Mythimna separata (Oriental armyworm) larvae in compound treated corn leaves assessed as mortality at 10 mg/kg measured after 4 days; conditions: 96 h
# Mythimna separata [7] = test: Stomach toxicity in fourth-instar Mythimna separata (Oriental armyworm) larvae in compound treated corn leaves assessed as mortality at 25 mg/kg measured after 4 days; conditions: 96 h
# Mythimna separata [8] = test: Stomach toxicity in fourth-instar Mythimna separata (Oriental armyworm) larvae in compound treated corn leaves assessed as mortality at 50 mg/kg measured after 4 days; conditions: 96 h
# Mythimna separata [9] = test: Stomach toxicity in fourth-instar Mythimna separata (Oriental armyworm) larvae in compound treated corn leaves assessed as mortality at 5 mg/kg measured after 4 days; conditions: 96 h
# Mythimna separata [10] = test: Stomach toxicity in fourth-instar Mythimna separata (Oriental armyworm) larvae in compound treated corn leaves assessed as mortality at 2.5 mg/kg measured after 4 days; conditions: 96 h
SMILES,mortality at 2 mg/kg (Culicidae [1]) [%],mortality at 1 mg/kg (Culicidae [2]) [%],mortality at 0.5 mg/kg (Culicidae [3]) [%],mortality at 200 mg/kg (Mythimna separata [4]) [%],mortality at 100 mg/kg (Mythimna separata [5]) [%],mortality at 10 mg/kg (Mythimna separata [6]) [%],mortality at 25 mg/kg (Mythimna separata [7]) [%],mortality at 50 mg/kg (Mythimna separata [8]) [%],mortality at 5 mg/kg (Mythimna separata [9]) [%],mortality at 2.5 mg/kg (Mythimna separata [10]) [%]
Cc1c(C(=O)NN(C(=O)c2cc([N+](=O)[O-])cc([N+](=O)[O-])c2)C(C)(C)C)ccc2c1CC(C)O2 (stereo not given),30,20,10,20,0,–,–,–,–,–
Cc1c(C(=O)NN(C(=O)c2ccc(Cl)cc2)C(C)(C)C)ccc2c1CC(C)O2 (stereo not given),0,0,–,100,100,0,90,100,–,–
Cc1cccc(C(=O)N(NC(=O)c2ccc3c(c2C)CC(C)O3)C(C)(C)C)c1 (stereo not given),0,0,–,100,100,100,100,100,15,0
Cc1c(C(=O)NN(C(=O)c2cc(Cl)cc(Cl)c2)C(C)(C)C)ccc2c1CC(C)O2 (stereo not given),80,50,0,100,100,90,90,100,10,0
Cc1c(C(=O)NN(C(=O)c2ccc(Cl)cc2Cl)C(C)(C)C)ccc2c1CC(C)O2 (stereo not given),0,0,–,100,100,0,90,100,–,–
Cc1c(C(=O)NN(C(=O)c2ccccc2)C(C)(C)C)ccc2c1CC(C)(C)O2,50,30,10,40,10,–,–,0,–,–
Cc1c(C(=O)NN(C(=O)c2ccccc2[N+](=O)[O-])C(C)(C)C)ccc2c1CC(C)(C)O2,40,20,10,50,0,–,–,–,–,–
Cc1c(C(=O)NN(C(=O)c2cccc([N+](=O)[O-])c2)C(C)(C)C)ccc2c1CC(C)(C)O2,30,20,10,10,0,–,–,–,–,–
Cc1c(C(=O)NN(C(=O)c2ccc([N+](=O)[O-])cc2)C(C)(C)C)ccc2c1CC(C)(C)O2,20,0,–,10,0,–,–,–,–,–
Cc1c(C(=O)NN(C(=O)c2ccccc2Cl)C(C)(C)C)ccc2c1CC(C)(C)O2,70,20,0,60,0,–,–,–,–,–
Cc1c(C(=O)NN(C(=O)c2cccc(Cl)c2)C(C)(C)C)ccc2c1CC(C)(C)O2,10,0,–,80,10,–,–,0,–,–
Cc1c(C(=O)NN(C(=O)c2ccc(Cl)cc2)C(C)(C)C)ccc2c1CC(C)(C)O2,60,10,0,90,10,–,–,0,–,–
COc1ccccc1C(=O)N(NC(=O)c1ccc2c(c1C)CC(C)(C)O2)C(C)(C)C,20,10,0,0,0,–,–,–,–,–
COc1cccc(C(=O)N(NC(=O)c2ccc3c(c2C)CC(C)(C)O3)C(C)(C)C)c1,40,30,10,100,30,–,0,20,–,–
COc1ccc(C(=O)N(NC(=O)c2ccc3c(c2C)CC(C)(C)O3)C(C)(C)C)cc1,10,0,–,60,0,–,–,–,–,–
Cc1cccc(C(=O)N(NC(=O)c2ccc3c(c2C)CC(C)(C)O3)C(C)(C)C)c1,50,10,10,100,90,–,0,30,–,–
Cc1cc(C)cc(C(=O)N(NC(=O)c2ccc3c(c2C)CC(C)(C)O3)C(C)(C)C)c1,70,0,–,100,100,0,20,90,–,–
Cc1c(C(=O)NN(C(=O)c2cc([N+](=O)[O-])cc([N+](=O)[O-])c2)C(C)(C)C)ccc2c1CC(C)(C)O2,30,20,10,40,0,–,–,–,–,–
Cc1c(C(=O)NN(C(=O)c2cc(Cl)cc(Cl)c2)C(C)(C)C)ccc2c1CC(C)(C)O2,30,20,10,60,0,–,–,–,–,–
Cc1c(C(=O)NN(C(=O)c2ccc(Cl)cc2Cl)C(C)(C)C)ccc2c1CC(C)(C)O2,50,0,–,90,10,–,–,0,–,–
Cc1c(C(=O)NN(C(=O)c2ccccc2)C(C)(C)C)ccc2c1CC(C)O2 (stereo not given),0,0,–,100,100,0,80,90,–,–
Cc1c(C(=O)NN(C(=O)c2ccccc2[N+](=O)[O-])C(C)(C)C)ccc2c1CC(C)O2 (stereo not given),30,20,0,100,100,0,20,60,–,–
Cc1c(C(=O)NN(C(=O)c2cccc([N+](=O)[O-])c2)C(C)(C)C)ccc2c1CC(C)O2 (stereo not given),20,10,0,20,0,–,–,–,–,–
Cc1c(C(=O)NN(C(=O)c2ccc([N+](=O)[O-])cc2)C(C)(C)C)ccc2c1CC(C)O2 (stereo not given),40,0,–,60,0,–,–,–,–,–
Cc1c(C(=O)NN(C(=O)c2ccccc2Cl)C(C)(C)C)ccc2c1CC(C)O2 (stereo not given),30,20,10,100,100,0,40,100,–,–
Cc1c(C(=O)NN(C(=O)c2cccc(Cl)c2)C(C)(C)C)ccc2c1CC(C)O2 (stereo not given),60,20,10,100,100,10,30,80,0,–
